In PMC5114172 (Journal of applied toxicology : JAT, 2016):

Experiments:
PBMCs with Granulocytes = assay: Cell viability, trypan blue exclusion; assay type: cell-based, human; conditions: for Percent Viable Cells: PBMCs with Granulocytes
PBMCs = assay: IL-1β secretion assay; assay type: cell-based, human
Method in brief: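 NK cells, MD-PBMCs, PBMCs or granulocytes (1.5 million/mL) or PBMC+granulocytes (0.75 million/mL each), per donor, exposed 24 h, 48 h or 6 days to 0.05–5 μM test compound diluted from DMSO stock, with DMSO controls. Supernatants kept at −70 °C. IL-1β by sandwich ELISA: HRP detection antibody, acid-stopped substrate, A450 against standards. Detection limit 3 pg/mL; triplicates; ANOVA then t test versus control, p<0.05.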

CCC[CH2][Sn][CH2]CCC [DBT, Dibutyltin]
average decrease in viability (PBMCs with Granulocytes; PBMC+granulocytes, 24 h, 5 μM DBT): 16% | Percent Viable Cells (PBMCs with Granulocytes; 24 h, 0.05 μM DBT): 94±3% | Percent Viable Cells (PBMCs with Granulocytes; 24 h, 0.1 μM DBT): 93±6% | Percent Viable Cells (PBMCs with Granulocytes; 24 h, 0.25 μM DBT): 93±4% | Percent Viable Cells (PBMCs with Granulocytes; 24 h, 0.5 μM DBT): 94±5% | Percent Viable Cells (PBMCs with Granulocytes; 24 h, 1 μM DBT): 88±6% | Percent Viable Cells (PBMCs with Granulocytes; 24 h, 2.5 μM DBT): 84±8% | Percent Viable Cells (PBMCs with Granulocytes; 24 h, 5 μM DBT): 77±4 % | Percent Viable Cells (PBMCs with Granulocytes; 48 h, 0.05 μM DBT): 93±5% | Percent Viable Cells (PBMCs with Granulocytes; 48 h, 0.1 μM DBT): 94±2% | Percent Viable Cells (PBMCs with Granulocytes; 48 h, 0.25 μM DBT): 93±5% | Percent Viable Cells (PBMCs with Granulocytes; 48 h, 0.5 μM DBT): 92±2% | Percent Viable Cells (PBMCs with Granulocytes; 48 h, 1 μM DBT): 88±10% | Percent Viable Cells (PBMCs with Granulocytes; 48 h, 2.5 μM DBT): 50±29% | Percent Viable Cells (PBMCs with Granulocytes; 48 h, 5 μM DBT): 49±12 % | Percent Viable Cells (PBMCs with Granulocytes; 6 day, 0.05 μM DBT): 80±7% | Percent Viable Cells (PBMCs with Granulocytes; 6 day, 0.1 μM DBT): 72±10% | Percent Viable Cells (PBMCs with Granulocytes; 6 day, 0.25 μM DBT): 74±8% | Percent Viable Cells (PBMCs with Granulocytes; 6 day, 0.5 μM DBT): 54±10 % | Percent Viable Cells (PBMCs with Granulocytes; 6 day, 1 μM DBT): 50±12 % | Percent Viable Cells (PBMCs with Granulocytes; 6 day, 2.5 μM DBT): 32±15 % | Percent Viable Cells (PBMCs with Granulocytes; 6 day, 5 μM DBT): 37±10 % | effect on viability compared to the control (PBMCs with Granulocytes; PBMCs+granulocytes, 24 h, 0.05–2.5 μM DBT): no effect | average of the maximum fold increase in IL-β secretion (PBMCs; 24 h, across donors): 3.2 fold | Interleukin 1 beta secreted (PBMCs; donor F148, 24 h, 0.05 μM DBT): 120.533 ± 8.211 ng/mL | Interleukin 1 beta secreted (PBMCs; donor F148, 24 h, 0.1 μM DBT): 107.467 ± 4.636 ng/mL | Interleukin 1 beta secreted (PBMCs; donor F148, 24 h, 0.25 μM DBT): 137.333 ± 3.926 ng/mL | Interleukin 1 beta secreted (PBMCs; donor F148, 24 h, 0.5 μM DBT): 32.4 ± 1.833 ng/mL | Interleukin 1 beta secreted (PBMCs; donor F148, 24 h, 1 μM DBT): 11.6 ± 11.085 ng/mL | Interleukin 1 beta secreted (PBMCs; donor F148, 24 h, 2.5 μM DBT): 12.133 ± 0.462 ng/mL | Interleukin 1 beta secreted (PBMCs; donor F148, 24 h, 5 μM DBT): 11.867 ± 0.924 ng/mL | Interleukin 1 beta secreted (PBMCs; donor F148, 48 h, 0.05 μM DBT): 15851 ± 836 ng/mL | Interleukin 1 beta secreted (PBMCs; donor F148, 48 h, 0.1 μM DBT): 17620 ± 257 ng/mL | Interleukin 1 beta secreted (PBMCs; donor F148, 48 h, 0.25 μM DBT): 18728 ± 597 ng/mL | Interleukin 1 beta secreted (PBMCs; donor F148, 48 h, 0.5 μM DBT): 5493 ± 409 ng/mL | Interleukin 1 beta secreted (PBMCs; donor F148, 48 h, 1 μM DBT): 2224 ± 329 ng/mL | Interleukin 1 beta secreted (PBMCs; donor F148, 48 h, 5 μM DBT): 483 ± 358 ng/mL | Interleukin 1 beta secreted (PBMCs; donor F148, 6 day, 0.1 μM DBT): 25 ± 0 ng/mL | Interleukin 1 beta secreted (PBMCs; donor F148, 6 day, 0.25 μM DBT): 25 ± 1 ng/mL | Interleukin 1 beta secreted (PBMCs; donor F148, 6 day, 0.5 μM DBT): 6 ± 0 ng/mL | Interleukin 1 beta secreted (PBMCs; donor F154, 24 h, 0.05 μM DBT): 5.056 ± 0.273 ng/mL | Interleukin 1 beta secreted (PBMCs; donor F154, 24 h, 0.1 μM DBT): 4.568 ± 0.168 ng/mL | Interleukin 1 beta secreted (PBMCs; donor F154, 24 h, 0.25 μM DBT): 1.383 ± 0.123 ng/mL | Interleukin 1 beta secreted (PBMCs; donor F154, 24 h, 0.5 μM DBT): 0.765 ± 0.084 ng/mL | Interleukin 1 beta secreted (PBMCs; donor F154, 24 h, 1 μM DBT): 0.38 ± 0.013 ng/mL | Interleukin 1 beta secreted (PBMCs; donor F154, 24 h, 2.5 μM DBT): 0.111 ± 0.067 ng/mL | Interleukin 1 beta secreted (PBMCs; donor F154, 48 h, 0.05 μM DBT): 4249 ± 294 ng/mL | Interleukin 1 beta secreted (PBMCs; donor F154, 48 h, 0.1 μM DBT): 4193 ± 556 ng/mL | Interleukin 1 beta secreted (PBMCs; donor F154, 48 h, 0.25 μM DBT): 1687 ± 42 ng/mL | Interleukin 1 beta secreted (PBMCs; donor F154, 48 h, 0.5 μM DBT): 1036 ± 128 ng/mL | Interleukin 1 beta secreted (PBMCs; donor F154, 48 h, 1 μM DBT): 1325 ± 72 ng/mL | Interleukin 1 beta secreted (PBMCs; donor F154, 48 h, 2.5 μM DBT): 378 ± 61 ng/mL | Interleukin 1 beta secreted (PBMCs; donor F154, 48 h, 5 μM DBT): 193 ± 0 ng/mL | Interleukin 1 beta secreted (PBMCs; donor F154, 6 day, 0.05 μM DBT): 3507 ± 155 ng/mL | Interleukin 1 beta secreted (PBMCs; donor F154, 6 day, 0.1 μM DBT): 3300 ± 114 ng/mL | Interleukin 1 beta secreted (PBMCs; donor F154, 6 day, 0.25 μM DBT): 3816 ± 464 ng/mL | Interleukin 1 beta secreted (PBMCs; donor F154, 6 day, 0.5 μM DBT): 2056 ± 114 ng/mL | Interleukin 1 beta secreted (PBMCs; donor F154, 6 day, 1 μM DBT): 2531 ± 464 ng/mL | Interleukin 1 beta secreted (PBMCs; donor F154, 6 day, 2.5 μM DBT): 586 ± 179 ng/mL | Interleukin 1 beta secreted (PBMCs; donor F154, 6 day, 5 μM DBT): 118 ± 146 ng/mL | Interleukin 1 beta secreted (PBMCs; donor F159, 24 h, 0.05 μM DBT): 2.812 ± 0.15 ng/mL | fold increase in IL-1β secretion (PBMCs; donor F159, 24 h, 0.05 μM DBT): 1.7 fold | Interleukin 1 beta secreted (PBMCs; donor F159, 24 h, 0.1 μM DBT): 6.376 ± 0.233 ng/mL | fold increase in IL-1β secretion (PBMCs; donor F159, 24 h, 0.1 μM DBT): 3.8 fold | Interleukin 1 beta secreted (PBMCs; donor F159, 24 h, 0.25 μM DBT): 5.803 ± 0.15 ng/mL | fold increase in IL-1β secretion (PBMCs; donor F159, 24 h, 0.25 μM DBT): 3.4 fold | Interleukin 1 beta secreted (PBMCs; donor F159, 24 h, 0.5 μM DBT): 1.667 ± 0.112 ng/mL | Interleukin 1 beta secreted (PBMCs; donor F159, 24 h, 1 μM DBT): 0.812 ± 0.065 ng/mL | Interleukin 1 beta secreted (PBMCs; donor F159, 48 h, 0.05 μM DBT): 1034 ± 299 ng/mL | Interleukin 1 beta secreted (PBMCs; donor F159, 48 h, 0.1 μM DBT): 1211 ± 71 ng/mL | Interleukin 1 beta secreted (PBMCs; donor F159, 48 h, 0.25 μM DBT): 1243 ± 192 ng/mL
